# Reference: ChEMBL document CHEMBL1144020, “Development of prodrug 4-chloro-3-(5-methyl-3-{[4-(2-pyrrolidin-1-ylethoxy)phenyl]amino}-1,2,4-benzotriazin-7-yl)phenyl benzoate (TG100801): a topically administered therapeutic candidate in clinical trials for the treatment of age-related macular degeneration” (J Med Chem, 2008)
# pIC50: −log10 of the molar value.
# How the values were obtained:
# [1] = Stability at 120 degC after 1 hr; format: physicochemical; conditions: read-out: Stability
# Procedure, shortened: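 Prodrugs at 0.5% in 0.5% HPMC/5% dextrose, pH 6.7, in closed vials, autoclaved at 120 °C for 1 h. After cooling, percent remaining was assessed by reverse-phase HPLC with diode-array and ELSD detection.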
# [2] = target: Vascular endothelial growth factor receptor 2 (Homo sapiens, UniProt P35968); experiment: Inhibition of VEGFR2
# Chain of Vascular endothelial growth factor receptor 2 (P35968 whole entry): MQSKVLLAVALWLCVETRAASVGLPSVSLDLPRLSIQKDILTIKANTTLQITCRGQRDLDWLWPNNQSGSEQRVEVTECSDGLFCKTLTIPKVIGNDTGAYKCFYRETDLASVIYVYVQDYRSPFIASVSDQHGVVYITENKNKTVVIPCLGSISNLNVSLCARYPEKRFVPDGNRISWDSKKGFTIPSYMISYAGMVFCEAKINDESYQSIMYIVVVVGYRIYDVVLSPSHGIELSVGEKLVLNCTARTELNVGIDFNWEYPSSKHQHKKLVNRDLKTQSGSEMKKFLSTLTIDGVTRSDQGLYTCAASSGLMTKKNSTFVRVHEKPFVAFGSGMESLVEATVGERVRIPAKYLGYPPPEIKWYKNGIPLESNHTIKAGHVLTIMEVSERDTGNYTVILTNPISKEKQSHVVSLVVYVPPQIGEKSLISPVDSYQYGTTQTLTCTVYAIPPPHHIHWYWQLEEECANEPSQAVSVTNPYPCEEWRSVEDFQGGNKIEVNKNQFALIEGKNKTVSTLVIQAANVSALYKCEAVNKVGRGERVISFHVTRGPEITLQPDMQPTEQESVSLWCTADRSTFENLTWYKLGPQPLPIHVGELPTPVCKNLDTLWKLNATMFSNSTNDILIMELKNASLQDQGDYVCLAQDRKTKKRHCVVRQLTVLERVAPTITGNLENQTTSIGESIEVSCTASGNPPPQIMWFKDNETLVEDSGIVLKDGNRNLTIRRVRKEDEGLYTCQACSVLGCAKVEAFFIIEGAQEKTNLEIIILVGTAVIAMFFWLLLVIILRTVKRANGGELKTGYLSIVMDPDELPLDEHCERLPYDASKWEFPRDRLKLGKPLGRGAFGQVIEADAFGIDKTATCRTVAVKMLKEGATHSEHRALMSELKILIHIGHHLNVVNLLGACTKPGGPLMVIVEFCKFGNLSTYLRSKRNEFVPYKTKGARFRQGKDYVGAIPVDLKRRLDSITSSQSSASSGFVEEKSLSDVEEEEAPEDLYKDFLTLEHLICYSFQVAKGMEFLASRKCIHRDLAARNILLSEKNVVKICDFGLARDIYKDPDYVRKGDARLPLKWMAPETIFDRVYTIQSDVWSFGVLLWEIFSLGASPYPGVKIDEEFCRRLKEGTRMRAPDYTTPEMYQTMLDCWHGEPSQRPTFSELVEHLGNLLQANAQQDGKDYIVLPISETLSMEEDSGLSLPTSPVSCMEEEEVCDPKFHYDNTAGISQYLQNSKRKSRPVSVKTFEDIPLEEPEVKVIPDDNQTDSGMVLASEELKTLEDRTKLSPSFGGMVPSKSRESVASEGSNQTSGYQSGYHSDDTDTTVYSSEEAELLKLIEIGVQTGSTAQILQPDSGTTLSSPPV
# [3] = target: Proto-oncogene tyrosine-protein kinase Src (Homo sapiens, UniProt P12931); experiment: Inhibition of Src
# Chain of Proto-oncogene tyrosine-protein kinase Src (P12931 2-536 limits assumed): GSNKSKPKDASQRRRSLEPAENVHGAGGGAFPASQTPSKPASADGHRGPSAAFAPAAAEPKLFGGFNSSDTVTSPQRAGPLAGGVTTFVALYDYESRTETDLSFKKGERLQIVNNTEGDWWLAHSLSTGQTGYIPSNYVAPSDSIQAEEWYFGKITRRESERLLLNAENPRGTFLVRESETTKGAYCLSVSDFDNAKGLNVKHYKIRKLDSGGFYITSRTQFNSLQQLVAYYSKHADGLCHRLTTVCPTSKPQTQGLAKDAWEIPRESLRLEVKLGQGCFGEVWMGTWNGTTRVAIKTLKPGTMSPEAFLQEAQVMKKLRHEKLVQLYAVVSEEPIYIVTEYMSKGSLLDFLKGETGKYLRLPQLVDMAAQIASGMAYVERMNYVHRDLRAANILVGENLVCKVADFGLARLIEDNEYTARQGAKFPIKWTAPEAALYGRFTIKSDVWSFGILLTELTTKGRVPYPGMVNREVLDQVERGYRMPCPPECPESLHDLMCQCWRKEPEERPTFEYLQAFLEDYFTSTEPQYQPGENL
# [4] = Stability in Dutch-belted rabbit eye assessed as hydrolysis rate; format: ADME, tissue-based, Oryctolagus cuniculus
# Procedure, shortened: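 Two Dutch-Belted rabbit eyeballs were homogenized in 1× RIPA buffer. Prodrug (from 1 mg/mL DMSO stock) was added to a final 5 µg/mL and kept at 37 °C, sampled at 0, 0.25, 1, 2 and 6 h. Controls were prodrug in RIPA buffer for 120 min at 37 °C. Supernatants were analyzed by LC/MS/MS for prodrug and released parent phenol.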
SMILES,remaining at 1 h [1] [%],pIC50 [2],other results
Cc1cc(-c2cc(OP(=O)(O)O)ccc2Cl)cc2nnc(Nc3ccc(OCCN4CCCC4)cc3)nc12,< 20,–,–
Cc1cc(-c2cc(O)ccc2Cl)cc2nnc(Nc3ccc(S(=O)(=O)NCCN4CCCC4)cc3)nc12,–,8.33,–
Cc1cc(-c2cc(O)ccc2Cl)cc2nnc(Nc3ccc(C(=O)N4CCNCC4)cc3)nc12,–,8.74,–
Cc1cc(-c2cc(O)ccc2Cl)cc2nnc(Nc3ccc(S(=O)(=O)C4CCNCC4)cc3)nc12,–,8.77,–

# Further lines, with some results ahead:
remaining at 1 h [1] [%],pIC50 [2],SMILES,other results
–,6.28,Cc1cc(-c2ccccc2)cc2nnc(Nc3ccc(OCCN4CCCC4)cc3)nc12,–
–,8.57,Cc1cc(-c2cc(O)ccc2Cl)cc2nnc(Nc3ccc(CCCN4CCCC4)cc3)nc12,pIC50 [3]: 8.82
> 90,–,Cc1cccc(C)c1C(=O)Oc1ccc(Cl)c(-c2cc(C)c3nc(Nc4ccc(OCCN5CCCC5)cc4)nnc3c2)c1,Stability [4]: 1.1 ng/mL/h
–,5.72,Cc1cc(-c2ccccc2Cl)cc2nnc(Nc3ccc(OCCN4CCCC4)cc3)nc12,–
> 90,–,Cc1cc(-c2cc(OC(=O)C(C)(C)C)ccc2Cl)cc2nnc(Nc3ccc(OCCN4CCCC4)cc3)nc12,Stability [4]: 172 ng/mL/h
